In the library only some 4% were active in any assay of this set; here they are far more common.
KCNK3 inh: human KCNK3 channel inhibition, primary screen. 340,000 tested, 0.84% active. AID 602410. B-score at 10 µM. CHO-KCNK3 thallium flux, FluxOR fluorescence; active compounds read low;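 active means B-score under library mean minus 4 SD, starting fluorescence ratio at most library mean plus 5 SD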;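 further: more negative B-score means stronger inhibition of thallium flux through KCNK3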
KCNQ1 inh: inhibitors of human KCNQ1 potassium channel; P51787; CHO-K1 KCNQ1, FluxOR thallium flux fluorescence; active compounds read high; B-score at 10 µM; 310,000 tested, 1.3% active;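 active means compounds whose thallium flux B-score, printed positive for inhibition, exceeds three library SD while starting fluorescence stays within three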;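 further: channel opened by potassium depolarization with thallium stimulus after 20 min compound exposure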
KCNK9 inh: human KCNK9 channel inhibition. HEK293 KCNK9, FluxOR thallium flux fluorescence; active compounds read low. B-score at 10 µM. 310,000 tested, 1.2% active;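 active means ratio B-score over 3 SD below the library mean, with starting fluorescence within 5 SD of its mean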;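 further: negative B-score means less thallium flux so channel inhibition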
KCNQ1 pot: potentiators or activators of human KCNQ1 potassium channel; P51787; CHO-K1 KCNQ1, thallium flux FluxOR fluorescence; active compounds read high; B-score at 10 µM; 310,000 tested, 0.35% active;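 active means fluorescence ratio B-score, a plate-corrected score, at least three library SD, with initial intensity B-score within 5 SD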
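Material: CHO-K1 cells stably expressing KCNQ1. Medium: assay buffer for compound exposure, DMSO matched across wells. Reagent: K+/Tl+ depolarizing stimulus. Compound dosing: single-concentration screen. Times: 37 °C overnight plating, 90-min dark dye load, 20-min compound pretreatment. Technique: FluxOR Tl+ flux fluorescence.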
hERG protect: hERG (human) protection from proarrhythmic block; Q12809; CHO-hERG, FluxOR thallium flux, dofetilide IC70 present; activation (rescue from dofetilide block), less the hit threshold, % at 10 µM; 310,000 tested, 0.51% active; AID 1511;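 active means activation above the mean of controls blocked by dofetilide plus 5 SD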;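 further: thallium influx through hERG after potassium depolarization seen as dye fluorescence rise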
PHOSPHO1 block: inhibitors of human PHOSPHO1 phosphatase; Q8TCT1; recombinant PHOSPHO1, absorbance phosphatase assay; inhibition, % at 13.3 µM; 290,000 tested, 1.1% active; AID 1565; in the data active means inhibition above about 60%
Target sequence (Q8TCT1 whole entry, looked up): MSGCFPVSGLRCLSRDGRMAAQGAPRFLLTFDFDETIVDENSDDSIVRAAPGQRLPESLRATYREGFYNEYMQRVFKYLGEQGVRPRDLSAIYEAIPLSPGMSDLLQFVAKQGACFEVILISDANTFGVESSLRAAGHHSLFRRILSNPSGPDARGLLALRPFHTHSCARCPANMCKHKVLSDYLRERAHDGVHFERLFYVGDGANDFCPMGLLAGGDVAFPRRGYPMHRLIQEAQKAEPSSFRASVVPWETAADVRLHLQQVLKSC
KCNK9 inh conf: human KCNK9 inhibitor confirmation. shares compounds with KCNK9 inh. HEK293 KCNK9 cells, FluxOR thallium flux fluorescence. inhibition, % at 10 µM. 4,900 tested, 43% active. AID 492992;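 active means thallium signal inhibited by more than 5 SD of the compound-free buffer control wells, on both duplicate plates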
Kir2-1 spec: tests whether KCNK9 modulators also affect mouse Kir2.1; 4,900 tested, 4% active; inhibition, % at 10 µM; Kir2.1 cells, FluxOR thallium flux fluorescence; AID 492993; shares compounds with KCNK9 inh;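 active means thallium signal drop more than 5 SD beyond the mean of the no-compound control wells, seen in both duplicate plates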;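 further: signal is fluorescence rise after thallium addition divided by baseline fluorescence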
Target sequence (P35561 whole entry, looked up): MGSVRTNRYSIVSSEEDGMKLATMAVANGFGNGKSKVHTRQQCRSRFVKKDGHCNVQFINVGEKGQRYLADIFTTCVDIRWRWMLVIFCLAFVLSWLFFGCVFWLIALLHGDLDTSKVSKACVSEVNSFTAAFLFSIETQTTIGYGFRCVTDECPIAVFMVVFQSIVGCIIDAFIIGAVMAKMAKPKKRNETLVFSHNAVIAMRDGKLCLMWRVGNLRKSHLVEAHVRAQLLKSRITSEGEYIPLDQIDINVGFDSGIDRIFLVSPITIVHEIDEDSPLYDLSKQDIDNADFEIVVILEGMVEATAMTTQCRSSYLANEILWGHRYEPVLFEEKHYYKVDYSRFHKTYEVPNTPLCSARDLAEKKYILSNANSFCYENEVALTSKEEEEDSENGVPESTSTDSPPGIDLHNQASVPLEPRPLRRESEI
KCNK9 uninduced: second counter-screen for KCNK9 modulators: effect in non-induced cells; shares compounds with KCNK9 inh; non-induced KCNK9-HEK293, FluxOR thallium flux; inhibition, % at 10 µM; 4,900 tested, 40% active; AID 492997;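 active means thallium signal drop beyond 5 SD of the untreated control mean, on both duplicate plates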
KCNK3 inh conf: human KCNK3 channel inhibition, confirmation assay | shares compounds with KCNK3 inh | ratio percent of control, % at 10 µM | AID 651638 | CHO-KCNK3 thallium flux, FluxOR fluorescence; 0% buffer, 100% carvedilol maximal block | 2,400 tested, 99% active;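 active means ratio percent of control, averaged over triplicates, above buffer control mean plus 5 SD, cut at about 64% in these data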;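 further: ratio is the fluorescence rise from min to max over baseline after thallium stimulus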
KCNK3 uninduced: counter-screen for KCNK3 inhibitors: effect in non-induced cells; shares compounds with KCNK3 inh; non-induced KCNK3 parental cells, FluxOR thallium flux; active compounds read low; thallium flux ratio (lower = more inhibition) at 10 µM; 2,400 tested, 40% active;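 active means thallium flux ratio, averaged over three wells, more than 5 SD below the buffer control mean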;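 further: host cells are CHO cells without KCNK3 induction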
Each line names hits and unclear results; the compound was inactive in the other large screens (follow-up assays come after a bar, where shown).

CN(CC(=O)Nc1ccc(C#N)cc1)Cc1ccc(Cl)cc1	none
O=C(Nc1cccc(-c2nnc(-c3ccco3)o2)c1)C(c1ccccc1)c1ccccc1	KCNK3 inh -13, KCNQ1 inh 10, KCNK9 inh -20 | KCNK9 inh conf 72% | Kir2-1 spec inactive | KCNK9 uninduced 30% | KCNK3 inh conf 135 | KCNK3 uninduced 0.11
CCOC(=O)C(CCCOc1cccc(CC)c1)C(=O)OCC	KCNK3 inh -10 | KCNK9 inh conf inactive | Kir2-1 spec inactive | KCNK9 uninduced inactive | KCNK3 inh conf 108 | KCNK3 uninduced inactive
CC(C)CN(CCOc1cccc(N2C(=O)C3=C(CCCC3)C2=O)c1)CC(C)C	none | KCNK9 inh conf inactive | Kir2-1 spec inactive | KCNK9 uninduced inactive
CN(c1ccccc1)S(=O)(=O)c1cccc2ccccc12	KCNK3 inh -10.2, KCNK9 inh -8.97 | KCNK9 inh conf 39.0% | Kir2-1 spec inactive | KCNK9 uninduced 30.5% | KCNK3 inh conf 112.7 | KCNK3 uninduced inactive
O=C(/C=C1\NC2(CCCC2)Cc2ccccc21)C(=O)N/N=C/c1ccc(O)c(O)c1	KCNK9 inh -10 | KCNK9 inh conf 48% | Kir2-1 spec inactive | KCNK9 uninduced 30%
O=C(Nc1ccccc1N1CCN(c2ccc(F)cc2)CC1)c1ccccc1	KCNK3 inh -14, KCNK9 inh -10 | KCNK9 inh conf inactive | Kir2-1 spec inactive | KCNK9 uninduced 29% | KCNK3 inh conf 125 | KCNK3 uninduced 0.15
N#CC1=C(N)n2c(s/c(=C\c3cccs3)c2=O)=C(C#N)C1c1cccs1 (configuration not stated)	KCNK3 inh -9.44, KCNK9 inh -11.1 | KCNK9 inh conf 26.5% | Kir2-1 spec inactive | KCNK9 uninduced 39.0% | KCNK3 inh conf 96.0 | KCNK3 uninduced 0.154
O=C(CN1CCN(c2ccccc2Cl)CC1)NC1CCCc2ccccc21 (configuration not stated)	none | KCNK9 inh conf inactive | Kir2-1 spec inactive | KCNK9 uninduced inactive
CC(Sc1nnc(Cc2cccs2)n1C1CCCCC1)C(=O)NCc1ccco1 (configuration not stated)	none
CCCOc1ccc(S(=O)(=O)N2CCCC2)cc1[N+](=O)[O-]	none
Cc1nc2ccccc2nc1N1CCCCC1	none (no result: KCNQ1 inh, KCNK9 inh, KCNQ1 pot, hERG protect)
CCOc1cc(S(=O)(=O)Nc2ccc(CC)cc2)ccc1Cl	none | KCNK9 inh conf inactive | Kir2-1 spec inactive | KCNK9 uninduced inactive
CCOCCCNC(=O)/C(C#N)=C/c1cc(OC)c(O)c([N+](=O)[O-])c1	none
Cc1oc(-c2ccccc2Cl)nc1Cn1cccc1C1=NC(c2ccccc2)CO1 (configuration not stated)	KCNQ1 inh 6, KCNK9 inh -13 | KCNK9 inh conf 54% | Kir2-1 spec inactive | KCNK9 uninduced 52%
CC(C)(C)CC(=O)Nc1ccccc1N1CCN(c2ccc(F)cc2)CC1	KCNK3 inh -9, KCNK9 inh -12 | KCNK9 inh conf 73% | Kir2-1 spec inactive | KCNK9 uninduced 37% | KCNK3 inh conf 120 | KCNK3 uninduced 0.14
CSc1ccccc1NC(=O)N1CCCC(C(=O)c2ccc3c(c2)OCO3)C1 (configuration not stated)	none | KCNK9 inh conf inactive | Kir2-1 spec inactive | KCNK9 uninduced inactive
O=C(c1ccco1)N(CCC(c1ccccc1)c1ccco1)Cc1ccc(F)cc1 (configuration not stated)	KCNK3 inh -11, KCNK9 inh -14 | KCNK9 inh conf 66% | Kir2-1 spec 40% | KCNK9 uninduced 31% | KCNK3 inh conf 95 | KCNK3 uninduced 0.15
Cc1cc(Cl)ccc1C(=O)C1CCCN(C(=O)c2cnsn2)C1 (configuration not stated)	none | KCNK9 inh conf inactive | Kir2-1 spec inactive | KCNK9 uninduced inactive
Cc1ccc(OCCn2cnc3cc([N+](=O)[O-])ccc3c2=O)cc1	none | KCNK9 inh conf inactive | Kir2-1 spec inactive | KCNK9 uninduced inactive
Cc1nn(Cc2ccc(C(=O)Nc3ccc(C(=O)OC(C)C)cc3)o2)c(C)c1Cl	KCNK3 inh -9.5, KCNK9 inh -10 | KCNK9 inh conf 56% | Kir2-1 spec inactive | KCNK9 uninduced inactive | KCNK3 inh conf 107 | KCNK3 uninduced inactive
COc1ccccc1OCC(=O)Nc1cccc(-c2nnc(-c3ccco3)o2)c1	KCNK3 inh -10, KCNK9 inh -8.6 | KCNK9 inh conf 31% | Kir2-1 spec inactive | KCNK9 uninduced inactive | KCNK3 inh conf 103 | KCNK3 uninduced inactive
CCc1ccc(OCCCCN(C)Cc2ccccc2)cc1	none | KCNK9 inh conf inactive | Kir2-1 spec inactive | KCNK9 uninduced inactive
COC(=O)c1cc(OC)c(OC)cc1NC(=S)N1CCN(C/C=C/c2ccccc2)CC1	none | KCNK9 inh conf inactive | Kir2-1 spec inactive | KCNK9 uninduced inactive
C/C(=N\Nc1nc2ccc(Cl)cc2o1)c1ccccc1	none
Cc1ccccc1CN(C)C(C)C(=O)Nc1ccccc1F (configuration not stated)	KCNK3 inh -11, KCNK9 inh -14 | KCNK9 inh conf 58% | Kir2-1 spec inactive | KCNK9 uninduced 44% | KCNK3 inh conf 114 | KCNK3 uninduced inactive
CCN(CC)C(=O)CSc1nc2sc3c(c2c(=O)n1-c1ccc(C)cc1)CC(C)(C)SC3	KCNK3 inh -17.3 | KCNK9 inh conf inactive | Kir2-1 spec inactive | KCNK9 uninduced 25.5% | KCNK3 inh conf 120.7 | KCNK3 uninduced 0.14
COc1ccc(C2C(C(=O)c3sc(C)nc3C)=C(O)C(=O)N2CCCn2ccnc2)cc1OC (configuration not stated)	none
CC(=O)Nc1cccc(C(=O)N(Cc2ccccc2)Cc2ccccc2)c1	none
COc1cccc(CNCC(O)(c2ccc(Cl)cc2)c2ccc(Cl)cc2)c1	KCNQ1 inh 7, KCNK9 inh -13 | KCNK9 inh conf inactive | Kir2-1 spec inactive | KCNK9 uninduced 38% | KCNK3 inh conf 139 | KCNK3 uninduced 0.15
COc1cc(/C=C2\C(=N)N3N=C(S(C)(=O)=O)SC3=NC2=O)ccc1OCCOc1ccc(C)cc1	KCNK3 inh -9.1, KCNQ1 inh 10 | KCNK9 inh conf inactive | Kir2-1 spec inactive | KCNK9 uninduced inactive | KCNK3 inh conf 75 | KCNK3 uninduced 0.16
COC(=O)c1ccccc1NC(=O)CN(C)Cc1ccccc1	KCNK9 inh -9.9 | KCNK9 inh conf 39% | Kir2-1 spec inactive | KCNK9 uninduced 38%
CCCCCCCCCCOC(=O)Cn1c(COc2cccc(C)c2)[n+](C)c2ccccc21	KCNK3 inh -10, KCNK9 inh -14 | KCNK9 inh conf 64% | Kir2-1 spec 64% | KCNK9 uninduced inactive | KCNK3 inh conf 100 | KCNK3 uninduced inactive

Screening data (PubChem)
